The results in this text go back to publication PMC7355085 (ACS chemical neuroscience, 2016).

Data set [1] has as its target CDK5/p25 (Homo sapiens, UniProt Q00535). The data set can be described thus: ADP-Glo kinase luminescent assay, CDK5/p25 inhibition. It is filed as biochemical.
The target of data set [2] is T1, GSK3β (Homo sapiens, UniProt P49841). It is filed as biochemical.
In data set [3] the test system is other 18 kinases. In words: Kinase selectivity panel. It is filed as biochemical. The following applies: 224 μM; p > 0.05.
Data set [4] has as its system SH-SY5Y cells. In words: Aβ42-induced tau phosphorylation in SH-SY5Y cells. Format: cell-based, human. The essentials:
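SH-SY5Y cells were seeded at 3 × 10^5 cells/mL in DMEM/F12 with 1% FBS. […] Lysates in pyrophosphate buffer pH 7.4, 10 μg/lane, 10% SDS-PAGE, PVDF; primary antibodies 2 h at room temperature; β-actin loading control.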

For data set [5], the target named is CK2 (Homo sapiens, UniProt P68400). The data set can be described thus: Kinase selectivity panel. The following applies: read-out: Inhibition against CK2. Format: biochemical.
Chain of CK2 (P68400 whole entry): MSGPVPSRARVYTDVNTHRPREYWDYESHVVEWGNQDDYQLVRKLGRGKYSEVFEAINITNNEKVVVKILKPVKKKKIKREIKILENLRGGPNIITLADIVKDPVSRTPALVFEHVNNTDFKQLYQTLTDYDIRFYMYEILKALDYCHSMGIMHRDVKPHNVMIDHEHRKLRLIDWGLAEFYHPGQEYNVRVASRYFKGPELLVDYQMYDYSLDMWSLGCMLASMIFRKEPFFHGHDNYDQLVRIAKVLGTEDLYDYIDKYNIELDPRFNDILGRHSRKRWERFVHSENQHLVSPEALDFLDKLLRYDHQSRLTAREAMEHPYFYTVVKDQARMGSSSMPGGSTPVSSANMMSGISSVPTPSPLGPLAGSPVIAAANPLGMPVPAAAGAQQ
Data set [6] addresses AKT1 (Homo sapiens, UniProt P31749). In words: Kinase selectivity panel. It is filed as biochemical. The following applies: read-out: Inhibition against AKT1.
Data set [7] deals with SH-SY5Y cells. The data set can be described thus: Cell viability / cytotoxicity assessment in SH-SY5Y cells. It is filed as cell-based, human.
Data set [8] has as its system SH-SY5Y cells. In words: Neuroprotection against Aβ42-induced cytotoxicity, cell viability assay. It is filed as cell-based, human. The following applies: 1 112 μM; combinations with LiCl 10 mM or TDZD-8 10 μM; 10 μM Aβ42, 72 h.
Data set [9] deals with T1, GSK3β. In words: GSK3β enzyme kinetics. The following applies: noncompetitive inhibition with respect to ATP, GS2 constant at 17 μM, varying ATP. It is filed as biochemical. The essentials:
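Substrate GS2 held at 17 μM while ATP and test compound concentrations were varied. Vehicle was 5% DMSO. Quadruplicates from each of two independent experiments; means ± SEM.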

For data set [10], the system named is SH-SY5Y cells. In words: Morphological changes of SH-SY5Y cells. It is filed as cell-based, human. In a few lines:
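SH-SY5Y cultures (37 °C, humidified, 5% CO2) were examined by microscopy after 72 h. Conditions were 0.2% DMSO vehicle control, 10 μM Aβ42 alone, or test compound pretreatment followed by 10 μM Aβ42. Read-out was differentiation state and neurite extension or retraction.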

For data set [11], the target named is T1, GSK3β. In words: Promiscuous aggregation assay: GSK3β inhibition with Triton X-100. It is filed as biochemical.
Data set [12] has as its target PKC (Homo sapiens, UniProt P17252). The data set can be described thus: Kinase selectivity panel. It is filed as biochemical. The following applies: read-out: Inhibition against PKC.

Where two headings read alike, the source gives them in different places. Some results are limits rather than exact numbers.

T1 sequence (P49841 whole entry): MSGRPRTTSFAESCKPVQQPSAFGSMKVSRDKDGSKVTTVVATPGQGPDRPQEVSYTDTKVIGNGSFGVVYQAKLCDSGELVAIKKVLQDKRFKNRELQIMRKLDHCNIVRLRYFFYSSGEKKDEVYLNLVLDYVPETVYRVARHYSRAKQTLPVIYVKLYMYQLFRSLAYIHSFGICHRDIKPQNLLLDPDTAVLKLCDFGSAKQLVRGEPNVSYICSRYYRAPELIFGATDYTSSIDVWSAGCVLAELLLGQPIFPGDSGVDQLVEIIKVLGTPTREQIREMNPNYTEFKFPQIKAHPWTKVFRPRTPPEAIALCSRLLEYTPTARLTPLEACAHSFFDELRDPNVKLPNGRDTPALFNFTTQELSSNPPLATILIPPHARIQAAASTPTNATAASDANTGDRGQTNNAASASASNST
Chain of CDK5/p25 (Q00535 whole entry): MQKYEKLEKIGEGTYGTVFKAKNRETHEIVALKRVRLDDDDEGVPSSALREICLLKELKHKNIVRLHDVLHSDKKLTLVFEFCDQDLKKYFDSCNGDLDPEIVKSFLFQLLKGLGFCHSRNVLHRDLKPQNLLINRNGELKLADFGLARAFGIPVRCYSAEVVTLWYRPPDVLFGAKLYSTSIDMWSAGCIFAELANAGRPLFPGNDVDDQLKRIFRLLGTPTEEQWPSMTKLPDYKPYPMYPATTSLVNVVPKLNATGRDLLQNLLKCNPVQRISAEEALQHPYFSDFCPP
Chain of CDK5/p25 (Q15078 99-307 partner limits assumed): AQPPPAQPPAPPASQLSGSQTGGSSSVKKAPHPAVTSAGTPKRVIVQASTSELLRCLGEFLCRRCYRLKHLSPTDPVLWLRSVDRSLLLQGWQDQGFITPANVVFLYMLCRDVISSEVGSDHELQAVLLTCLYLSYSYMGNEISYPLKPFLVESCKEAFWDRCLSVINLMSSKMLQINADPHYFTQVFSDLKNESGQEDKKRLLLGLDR
Chain of AKT1 (P31749 whole entry): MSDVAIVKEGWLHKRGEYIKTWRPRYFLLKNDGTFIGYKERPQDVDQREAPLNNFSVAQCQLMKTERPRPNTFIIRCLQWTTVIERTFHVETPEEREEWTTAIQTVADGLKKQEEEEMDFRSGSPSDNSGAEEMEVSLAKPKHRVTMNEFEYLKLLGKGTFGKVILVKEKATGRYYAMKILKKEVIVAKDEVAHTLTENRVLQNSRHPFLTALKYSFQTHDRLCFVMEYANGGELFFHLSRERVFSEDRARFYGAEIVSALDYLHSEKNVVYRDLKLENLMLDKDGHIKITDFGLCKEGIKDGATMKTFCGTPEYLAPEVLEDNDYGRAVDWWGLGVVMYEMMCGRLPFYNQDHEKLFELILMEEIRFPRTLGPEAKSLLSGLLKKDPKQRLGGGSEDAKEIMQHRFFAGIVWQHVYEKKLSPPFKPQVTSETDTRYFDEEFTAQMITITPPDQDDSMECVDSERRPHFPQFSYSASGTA

As to 3’-methoxymaysin [Compound 2], the IC50 in data set [1] (read-out: IC50, CDK5/p25) is above 15 mM; in data set [2] (read-out: IC50, GSK3β inhibition, 25 μM ATP, 1 h, room temperature), 288 µM.
`O=c1cc(-c2ccc(O)c(O)c2)oc2cc(O)c([C@@H]3O[C@H](CO)[C@@H](O)[C@H](O)[C@H]3O)c(O)c12` [Compound 1, isoorientin]: in data set [3], the “Inhibition of other 18 kinases of the panel” value is reported as “did not significantly inhibit”. Further, the “Levels of GSK3β pS9 and total GSK3β” value in data set [4] (co-incubation of 1 with 10 μM Aβ42, 72 h, compared to untreated cells, p > 0.05) is reported as “No significant change”. Also, the inhibition at 224 µM in [5], in [6] and in [12] was around 30% in each case. Also, in data set [7] (72 h), the “Dose up to which no cytotoxicity to SH-SY5Y cells was noted” value is above 896 µM. In addition, the “Effect on cell proliferation” value in [7] (72 h, without Aβ42) is reported as “slightly stimulated cell proliferation”. The “Neuroprotection against cell viability loss, single concentration” value in data set [8] is “neuroprotection against cell viability loss”. In addition, the affinity in data set [9], expressed as Ki, was 210 ± 22 µM. The Cell morphology result in data set [10] (pretreatment of 28 μM 1 followed by 10 μM Aβ42, 72 h) was “Partial differentiated cells with extended neurites”; in data set [10] (pretreatment of 448 μM 1 followed by 10 μM Aβ42, 72 h), “Protected differentiated cells with extended axons and dendrites”. Also, the IC50 was 192 µM in data set [11] and above 15 mM in data set [1]. Also, the “Decrease of GSK3β kinase activity” value in data set [2] (224 μM, compared to control (100% kinase activity), p < 0.0001) came to 52.4%.
In the case of `O=c1cc(-c2ccc(O)c(O)c2)oc2cc(O)cc(O)c12` [luteolin], the IC50 was found to be 32 µM in data set [11] (IC50, GSK3β, with 0.01% Triton, with 0.01% Triton X-100) and 2 µM in data set [11] (IC50, GSK3β, without Triton, before addition of Triton X-100).
For β-Amyloid fragment peptide 1–42 [Aβ42], in data set [4] (10 μM Aβ42, 72 h), the “Increase of tau phosphorylation at pS199/pS202 relative to untreated cells” value was “approximately 3.5 fold” and the “Increase of tau phosphorylation at pS396 relative to untreated cells” value is around 2.3 fold. The “Inhibition of cell growth” value in [7] (10 μM Aβ42) is on record as “about 50%”. Besides, in data set [10] (10 μM Aβ42 treatment, 72 h), the Cell morphology result was “Impaired and nondifferentiated cells with retracted neurites”.
